In ChEMBL document CHEMBL4428035, “Urea derivates of ursolic, oleanolic and maslinic acid induce apoptosis and are selective cytotoxic for several human tumor cell lines” (Eur J Med Chem, 2016):
The source made the active and inactive calls. The rule behind the calls is not given here.

What was measured:
[1] = system: NIH3T3; assay: Cytotoxicity against mouse NIH/3T3 cells assessed as reduction in cell proliferation after 96 hrs by sulforhodamine B assay; assay type: ADME, cell-based; details: NIH3T3, 96 h
[2] = Selectivity index, ratio of EC50 for mouse NIH/3T3 cells to EC50 for human SW1736 cells
[3] = system: A549; assay: Cytotoxicity against human A549 cells assessed as reduction in cell proliferation after 96 hrs by sulforhodamine B assay; assay type: functional, cell-based; details: A549, 96 h
[4] = Selectivity index, ratio of EC50 for mouse NIH/3T3 cells to EC50 for human FADU cells
[5] = system: SW-1736; assay: Cytotoxicity against human SW1736 cells assessed as reduction in cell proliferation after 96 hrs by sulforhodamine B assay; assay type: functional, cell-based; details: SW-1736, 96 h
[6] = system: HT-29; assay: Cytotoxicity against human HT-29 cells assessed as reduction in cell proliferation after 96 hrs by sulforhodamine B assay; assay type: functional, cell-based; details: HT-29, 96 h
[7] = system: 518A2; assay: Cytotoxicity against human 518A2 cells assessed as reduction in cell proliferation after 96 hrs by sulforhodamine B assay; assay type: functional, cell-based; details: 518A2, 96 h
[8] = Selectivity index, ratio of EC50 for mouse NIH/3T3 cells to EC50 for human A549 cells; details: NIH/3T3 cells versus A549 cells
[9] = Selectivity index, ratio of EC50 for mouse NIH/3T3 cells to EC50 for human MCF7 cells; details: NIH/3T3 cells versus MCF7 cells
[10] = Selectivity index, ratio of EC50 for mouse NIH/3T3 cells to EC50 for human HT-29 cells; details: NIH/3T3 cells versus HT-29 cells
[11] = Selectivity index, ratio of EC50 for mouse NIH/3T3 cells to EC50 for human 518A2 cells
[12] = system: MCF7; assay: Cytotoxicity against human MCF7 cells assessed as reduction in cell proliferation after 96 hrs by sulforhodamine B assay; assay type: functional, cell-based; details: MCF7, 96 h
[13] = system: A2780; assay: Cytotoxicity against human A2780 cells assessed as reduction in cell proliferation after 96 hrs by sulforhodamine B assay; assay type: functional, cell-based; details: A2780, 96 h
[14] = Selectivity index, ratio of EC50 for mouse NIH/3T3 cells to EC50 for human A2780 cells; details: NIH/3T3 cells versus A2780 cells
[15] = system: FaDu; assay: Cytotoxicity against human FADU cells assessed as reduction in cell proliferation after 96 hrs by sulforhodamine B assay; assay type: functional, cell-based
[16] = system: A2780; assay: Induction of apoptosis in human A2780 cells assessed as caspase-3 activation up to 72 hrs by flow cytometry; assay type: functional, cell-based
Outline: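 Caspase activation in A2780 cells was measured by flow cytometry after 24, 48 and 72 h of treatment.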

[17] = system: A2780; assay: Cell cycle arrest in human A2780 cells assessed as decrease in G1/G0 phase at 10 uM after 24 hrs by FACS analysis; assay type: functional, cell-based
Outline: (§1)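 Living A2780 cells treated with 10 µM test agent for 24 h and 48 h, then examined for cell-cycle distribution by FACS. Phase populations (Sub-G1, G1/G0, S, G2/M) were quantified by model fitting and expressed as arithmetic means of the population distribution (%).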

[18] = system: A2780; assay: Cell cycle arrest in human A2780 cells assessed as decrease in G1/G0 phase at 10 uM after 48 hrs by FACS analysis; assay type: functional, cell-based; outline: as §1
[19] = system: A2780; assay: Cell cycle arrest in human A2780 cells assessed as decrease in S phase at 10 uM after 48 hrs by FACS analysis; assay type: functional, cell-based; outline: as §1
[20] = system: A2780; assay: Induction of apoptosis in human A2780 cells assessed as secondary necrotic cells at 10 uM after 24 hrs by Annexin V/propidium iodide staining based flow cytometry relative to control; assay type: functional
Outline: (§2)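 Annexin V/propidium iodide staining of A2780 cells exposed to 10 µM compound for 24 h and 48 h, read by flow cytometry. Viable, apoptotic, necrotic and secondary-necrotic fractions were reported as relative changes versus untreated control (%).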

[21] = system: A2780; assay: Cell cycle arrest in human A2780 cells assessed as increase in S phase at 10 uM after 24 hrs by FACS analysis; assay type: functional, cell-based; outline: as §1
[22] = system: A2780; assay: Induction of apoptosis in human A2780 cells assessed as viable cells at 10 uM after 24 hrs by Annexin V/propidium iodide staining based flow cytometry relative to control; assay type: functional; details: A2780, 24 h, read-out: Activity; outline: as §2
[23] = system: A2780; assay: Induction of apoptosis in human A2780 cells assessed as apoptotic cells at 10 uM after 24 hrs by Annexin V/propidium iodide staining based flow cytometry relative to control; assay type: functional; outline: as §2
[24] = system: A2780; assay: Induction of apoptosis in human A2780 cells assessed as necrotic cells at 10 uM after 24 hrs by Annexin V/propidium iodide staining based flow cytometry relative to control; assay type: functional; outline: as §2
[25] = system: A2780; assay: Cell cycle arrest in human A2780 cells assessed as decrease in G2/M phase at 10 uM after 24 hrs by FACS analysis; assay type: functional, cell-based; outline: as §1
[26] = system: A2780; assay: Cell cycle arrest in human A2780 cells assessed as increase in subG1 phase at 10 uM after 48 hrs by FACS analysis; assay type: functional, cell-based; outline: as §1
[27] = system: A2780; assay: Induction of apoptosis in human A2780 cells assessed as necrotic cells at 10 uM after 48 hrs by Annexin V/propidium iodide staining based flow cytometry relative to control; assay type: functional; outline: as §2
[28] = system: A2780; assay: Induction of apoptosis in human A2780 cells assessed as secondary necrotic cells at 10 uM after 48 hrs by Annexin V/propidium iodide staining based flow cytometry relative to control; assay type: functional; outline: as §2
[29] = system: A2780; assay: Induction of apoptosis in human A2780 cells assessed as viable cells at 10 uM after 48 hrs by Annexin V/propidium iodide staining based flow cytometry relative to control; assay type: functional; details: A2780, 48 h, read-out: Activity; outline: as §2
[30] = system: A2780; assay: Induction of apoptosis in human A2780 cells assessed as apoptotic cells at 10 uM after 48 hrs by Annexin V/propidium iodide staining based flow cytometry relative to control; assay type: functional; outline: as §2

COCCO[C@@H]1C[C@]2(C)[C@H]3CC=C4[C@@H]5CC(C)(C)CC[C@]5(C(=O)NCc5ccccc5)CC[C@@]4(C)[C@]3(C)CC[C@H]2C(C)(C)[C@H]1OCCOC
EC50 [1]: 15.5 µM | Ratio EC50 [2]: 5 | EC50 [3]: 4.9 µM | Ratio EC50 [4]: 5 | EC50 [5]: 4.6 µM | EC50 [6]: 4.9 µM | EC50 [7]: 3.5 µM | selectivity ratio [8]: 5 | selectivity ratio [9]: 5 | selectivity ratio [10]: 5 | Ratio EC50 [11]: 5 | EC50 [12]: 6.8 µM | EC50 [13]: 2.7 µM | selectivity ratio [14]: 5

COCO[C@@H]1C[C@]2(C)[C@H]3CC=C4[C@@H]5CC(C)(C)CC[C@]5(C(=O)NCc5ccccc5)CC[C@@]4(C)[C@]3(C)CC[C@H]2C(C)(C)[C@H]1O
EC50 [1]: 16.5 µM | EC50 [15]: 3.3 µM | EC50 [3]: 12.8 µM | EC50 [5]: 5.4 µM | EC50 [6]: 5.2 µM | EC50 [7]: 3.2 µM | selectivity ratio [8]: 5 | selectivity ratio [9]: 5 | selectivity ratio [10]: 5 | EC50 [12]: 5.5 µM | selectivity ratio [14]: 5

CC(=O)O[C@H]1C[C@]2(C)[C@H]3CC=C4[C@@H]5CC(C)(C)CC[C@]5(NC(=O)Nc5ccccc5)CC[C@@]4(C)[C@]3(C)CC[C@H]2C(C)(C)[C@H]1OC(C)=O
EC50 [1]: > 120 µM | Activity [16]: inactive | Activity [17]: Active | EC50 [3]: 4.4 µM | EC50 [5]: 2.8 µM | EC50 [6]: 2.3 µM | EC50 [7]: 1.2 µM | Activity [18]: Active | Activity [19]: Active | Activity [20]: 11% | Activity [21]: Active | change in viable cells vs control (%) at 10 µM [22]: -43% | EC50 [12]: 2.8 µM | EC50 [13]: 0.9 µM | Activity [23]: 33% | Activity [24]: -1% | Activity [25]: Active | Activity [26]: Active

CC(=O)O[C@H]1C[C@]2(C)[C@H]3CC=C4[C@@H]5CC(C)(C)CC[C@]5(NC(=O)Oc5ccccc5)CC[C@@]4(C)[C@]3(C)CC[C@H]2C(C)(C)[C@H]1OC(C)=O
EC50 [1]: 15.4 µM | Activity [17]: Active | EC50 [3]: 8.5 µM | EC50 [5]: 7.3 µM | EC50 [6]: 8.5 µM | EC50 [7]: 4.4 µM | Activity [18]: Active | Activity [19]: Active | Activity [20]: 3% | Activity [21]: Active | change in viable cells vs control (%) at 10 µM [22]: -4% | EC50 [12]: 5.8 µM | EC50 [13]: 2.4 µM | Activity [23]: 2% | Activity [24]: -1% | Activity [25]: Active | Activity [26]: Active

CC(=O)O[C@@H]1C[C@]2(C)[C@H]3CC=C4[C@@H]5CC(C)(C)CC[C@]5(C(=O)NCc5ccccc5)CC[C@@]4(C)[C@]3(C)CC[C@H]2C(C)(C)[C@H]1OC(C)=O
EC50 [1]: 33.8 µM | EC50 [15]: 3.1 µM | EC50 [3]: 2.5 µM | EC50 [6]: 4.7 µM | EC50 [7]: 1.5 µM | EC50 [12]: 7.7 µM | EC50 [13]: 0.5 µM | selectivity ratio [14]: 70

CC(=O)O[C@H]1C[C@]2(C)[C@H]3CC=C4[C@@H]5CC(C)(C)CC[C@]5(C(=O)NCc5ccccc5)CC[C@@]4(C)[C@]3(C)CC[C@H]2C(C)(C)[C@H]1OC(C)=O
EC50 [1]: 9.4 µM | EC50 [15]: 2 µM | Activity [17]: Active | Activity [27]: 1% | EC50 [3]: 5.6 µM | EC50 [5]: 3.4 µM | EC50 [6]: 3.7 µM | EC50 [7]: 0.9 µM | Activity [28]: 23% | Activity [18]: Active | viability at 10 µM [29]: -79% | Activity [19]: Active | Activity [20]: 6% | Activity [21]: Active | change in viable cells vs control (%) at 10 µM [22]: -11% | EC50 [12]: 3.5 µM | EC50 [13]: 0.5 µM | Activity [23]: 5% | Activity [24]: -1% | Activity [25]: Active | Activity [30]: 55% | Activity [26]: Active

CC(=O)O[C@@H]1[C@H](OC(C)=O)C[C@]2(C)[C@H]3CC=C4[C@@H]5CC(C)(C)CC[C@]5(C(=O)NCc5ccccc5)CC[C@@]4(C)[C@]3(C)CC[C@H]2C1(C)C
EC50 [1]: 11.4 µM | EC50 [15]: 5.5 µM | Activity [17]: Active | Activity [27]: -1% | EC50 [3]: 15.6 µM | EC50 [5]: 20.7 µM | EC50 [6]: 7.7 µM | EC50 [7]: 5.7 µM | Activity [28]: 20% | Activity [18]: Active | viability at 10 µM [29]: -65% | Activity [19]: Active | Activity [20]: 10% | Activity [21]: Active | change in viable cells vs control (%) at 10 µM [22]: -16% | EC50 [12]: 7.8 µM | EC50 [13]: 1.9 µM | Activity [23]: 5% | Activity [24]: 1% | Activity [25]: Active | Activity [30]: 45% | Activity [26]: Active

CC(=O)O[C@H]1C[C@]2(C)[C@H]3CC=C4[C@@H]5CC(C)(C)CC[C@]5(C(=O)NCc5ccccc5)CC[C@@]4(C)[C@]3(C)CC[C@H]2C(C)(C)[C@@H]1OC(C)=O
EC50 [1]: 7.7 µM | EC50 [15]: 3.3 µM | Activity [17]: Active | Activity [27]: 0% | EC50 [3]: 8.8 µM | EC50 [5]: 5.2 µM | EC50 [6]: 5.2 µM | EC50 [7]: 2.3 µM | Activity [28]: 29% | Activity [18]: Active | viability at 10 µM [29]: -75% | Activity [19]: Active | Activity [20]: 9% | Activity [21]: Active | change in viable cells vs control (%) at 10 µM [22]: -12% | EC50 [12]: 7.6 µM | EC50 [13]: 1.1 µM | Activity [23]: 4% | Activity [24]: 1% | Activity [25]: Active | Activity [30]: 45% | Activity [26]: Active
